Measured values: ChEMBL document CHEMBL5352422, “Development of l-Dopa-containing diketopiperazines as blood-brain barrier shuttle” (Eur J Med Chem, 2022)
Calls of active or inactive are those of the source. The rule behind the calls is not given here. Where a SMILES comes first, the peptide text is derived from it. [ ]: non-standard residue; d: D form. Dopa = N[C@@H](Cc1ccc(O)c(O)c1)C(=O)O

Key:
[1] = tested on: PC-12; assay: Upregulation of Gpx expression in MPP+ induced rat PC-12 cells at 50 nM pretreated with compound for 24 hrs followed by MPP+ stimulation and measured after 6 hrs; assay type: functional, cell-based; settings: time 30.0 hrs
[2] = tested on: PC-12; assay: Inhibition of MPP+ induced ROS production in rat PC-12 cells at 50 uM preincubated with compound for 24 hrs followed by MPP+ treatment for 24 hrs by DCFH-DA staining based fluorescence method; assay type: functional, cell-based; settings: time 48.0 hrs
[3] = tested on: PC-12; assay: Inhibition of MPP+ induced GSH level in rat PC-12 cells at 50 uM preincubated with compound for 24 hrs followed by MPP+ treatment for 24 hrs by DTNB reagent based analysis; assay type: functional, cell-based; settings: time 48.0 hrs
[4] = Apparent permeability of the compound across apical side to basolateral side in human Caco-2 cells measured upto 180 mins by HPLC analysis; assay type: ADME, cell-based
[5] = Effective permeability of compound at 500 uM incubated for 18 hrs by […] method; assay type: ADME; settings: read-out: Peff
Method in brief: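 PAMPA-BBB: donor contained compound at 500 µM final in PBS pH 7.4 with 20% v/v MeOH. Incubated 18 h. Donor and acceptor concentrations measured by HPLC; effective permeability Pe (cm/s) calculated.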

[6] = tested on: PC-12; assay: Upregulation of xCT expression in MPP+ induced rat PC-12 cells at 50 nM pretreated with compound for 24 hrs followed by MPP+ stimulation and measured after 6 hrs; assay type: functional, cell-based; settings: time 30.0 hrs

SMILES	Activity [1]	inhibition [2]	inhibition [3]	Papp A→B at 3 h [4] [×10⁻⁶ cm/s]	Papp at 18 h, 500 µM [5] [×10⁻⁶ cm/s]	Activity [6]
N[C@@H](Cc1ccc(O)c(O)c1)C(=O)O [LEVODOPA]	Active	Active	inactive	0.82	0.75	Active
COC(=O)[C@H](Cc1ccc(O)c(O)c1)NC(=O)[C@H](CCSC)NC(C)=O (Ac-Met-[Dopa]-OMe)	–	–	–	3.5	1.42	–
NC(=O)N1c2ccccc2C=Cc2ccccc21 [CARBAMAZEPINE]	–	–	–	50.3	–	–
COCCc1ccc(OCC(O)CNC(C)C)cc1 (stereo not given) [METOPROLOL]	–	–	–	27.4	–	–
